Here are results for 48 compounds from ChEMBL document CHEMBL1152931, “Glycogen phosphorylase inhibitory effects of 2-oxo-1,2-dihydropyridin-3-yl amide derivatives” (Bioorg Med Chem, 2009).

The first assay has as its target T1, Glycogen phosphorylase, muscle form (Oryctolagus cuniculus) (UniProt P00489).
T1 sequence (whole entry): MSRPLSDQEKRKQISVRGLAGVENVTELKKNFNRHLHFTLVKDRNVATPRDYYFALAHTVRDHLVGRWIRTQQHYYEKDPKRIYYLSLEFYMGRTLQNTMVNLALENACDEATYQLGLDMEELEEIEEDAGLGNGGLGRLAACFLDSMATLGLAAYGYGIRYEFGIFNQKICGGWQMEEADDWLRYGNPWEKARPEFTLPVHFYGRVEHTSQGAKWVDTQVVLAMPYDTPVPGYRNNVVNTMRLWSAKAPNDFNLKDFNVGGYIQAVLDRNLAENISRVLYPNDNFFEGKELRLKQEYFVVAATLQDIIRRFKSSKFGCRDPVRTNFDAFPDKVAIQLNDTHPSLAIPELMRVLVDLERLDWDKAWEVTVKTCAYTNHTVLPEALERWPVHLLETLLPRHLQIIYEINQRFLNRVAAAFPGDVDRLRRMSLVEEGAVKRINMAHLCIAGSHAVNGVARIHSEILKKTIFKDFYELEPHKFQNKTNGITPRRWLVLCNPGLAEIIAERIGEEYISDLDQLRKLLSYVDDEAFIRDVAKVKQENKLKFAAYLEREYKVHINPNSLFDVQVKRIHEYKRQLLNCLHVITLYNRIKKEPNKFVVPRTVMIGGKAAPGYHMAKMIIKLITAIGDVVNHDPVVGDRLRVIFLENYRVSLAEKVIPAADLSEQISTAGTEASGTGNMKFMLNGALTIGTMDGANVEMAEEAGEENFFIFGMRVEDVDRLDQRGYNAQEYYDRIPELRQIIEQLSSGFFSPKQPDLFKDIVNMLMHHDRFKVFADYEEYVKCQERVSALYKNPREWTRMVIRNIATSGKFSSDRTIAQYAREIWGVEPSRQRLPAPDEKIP
The settings on record: 111 uM.
Compound `O=C(Cn1cccc(NCc2ccccc2)c1=O)NCc1ccccc1` came in with an inhibition of 96%.

The target of another assay is T2, Glycogen phosphorylase, muscle form (Oryctolagus cuniculus, UniProt P00489).
T2 sequence (P00489 whole entry): T1 sequence (whole entry)
Kind of assay: Inhibition of rabbit muscle glycogen phosphorylase.
Details: not given
`O=C(Cn1cccc(NCc2ccccc2)c1=O)NC1CCN(Cc2ccccc2)CC1` registered an IC50 of 813 µM.
With `O=C(Cn1cccc(NCc2ccccc2)c1=O)NCc1ccccc1`, the IC50 was 34.2 µM.
Still for that read-out and setting: the value for `O=C(Cn1cccc(NCc2ccccc2)c1=O)N[C@H](CO)c1ccccc1` was 120 µM; that for `COc1ccccc1CNC(=O)Cn1cccc(NCc2ccccc2)c1=O` was 308 µM; that for `O=C(Cn1cccc(NC(=O)c2ccccc2)c1=O)NCc1ccc(Cl)c(Cl)c1` was 162 µM.
Same read-out and setting: the value for `CCCNc1cccn(CC(=O)NCc2ccccc2)c1=O` was 343 µM; that for `O=C(Cn1cccc(NCc2ccccc2)c1=O)NCc1ccc(Cl)c(Cl)c1` was 6.3 µM.
Still for that read-out and setting: the value for `CC(=O)Nc1cccn(CC(=O)NCc2ccc(Cl)c(Cl)c2)c1=O` was 372 µM; that for `CCCNc1cccn(CC(=O)NCc2ccc(Cl)c(Cl)c2)c1=O` was 1770 µM.

The next assay concerns the target T1, Glycogen phosphorylase, muscle form (Oryctolagus cuniculus). The experiment in a line: Inhibition of rabbit muscle glycogen phosphorylase at 222 uM.
Details: not given
The procedure, abridged:
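Rabbit muscle glycogen phosphorylase a at 0.475 µg/mL, assayed in the glycogen-synthesis direction. Run 30 min at 22 °C. Compounds added in 14% DMSO. Released phosphate read at 620 nm by malachite green/ammonium molybdate in 1 M HCl. Duplicates on two occasions, averaged.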
In the case of `O=C(Cn1cccc(NC(=O)c2ccccc2)c1=O)NCc1ccccn1`, the inhibition was less than 20%.
The same measure, in the same setting: to `O=C(Cn1cccc(NC(=O)c2ccccc2)c1=O)N[C@H](CO)c1ccccc1` belongs less than 20%; to `O=C(Cn1cccc(NCc2ccccc2)c1=O)NC1CCN(Cc2ccccc2)CC1`, 45%; to `CCCNC(=O)Cn1cccc(NC(=O)c2ccccc2)c1=O`, less than 20%.
Same read-out and setting: the value for `CC(=O)Nc1cccn(CC(=O)NC2CCCCC2)c1=O` was less than 20%.
`CCCNc1cccn(CC(=O)N2CCCC2)c1=O` gave an inhibition of less than 20%.
Still for that read-out and setting: the value for `CC(=O)Nc1cccn(CC(=O)NC(C)C)c1=O` was less than 20%; that for `CC(C)CNC(=O)Cn1cccc(NC(=O)c2ccccc2)c1=O` was less than 20%.
Same read-out and setting: the value for `CC(=O)Nc1cccn(CC(=O)NCc2ccccc2)c1=O` was less than 20%; that for `CCCNC(=O)Cn1cccc(NCCC)c1=O` was less than 20%.
In turn, `CCOC(=O)Cn1cccc(NC(C)=O)c1=O` had an inhibition of less than 20%.
Still for that read-out and setting: to `O=C(Cn1cccc(NC(=O)c2ccccc2)c1=O)NCCCN1CCOCC1` belongs less than 20%; to `O=C(Cn1cccc(NC(=O)c2ccccc2)c1=O)NCc1ccccc1`, less than 20%.
The same measure, in the same setting: to `O=C(Cn1cccc(NCc2ccccc2)c1=O)N[C@H](CO)c1ccccc1` belongs 40%.
Same read-out and setting: the value for `O=C(Nc1cccn(CC(=O)N2CCCC2)c1=O)c1ccccc1` was less than 20%.
As to `CCCNC(=O)Cn1cccc(NCc2ccccc2)c1=O`, the inhibition is less than 20%.
Same read-out and setting: to `O=C(Cn1cccc(NC(=O)c2ccccc2)c1=O)N[C@@H](CO)Cc1ccccc1` belongs less than 20%; to `O=C(Cn1cccc(NC(=O)c2ccccc2)c1=O)NC1CCN(Cc2ccccc2)CC1`, less than 20%; to `CCCNc1cccn(CC(=O)OCC)c1=O`, less than 20%.
On the same count and under the same terms, to `COCCCNC(=O)Cn1cccc(NC(=O)c2ccccc2)c1=O` belongs less than 20%.
In turn, `CC(C)(CO)NC(=O)Cn1cccc(NC(=O)c2ccccc2)c1=O` returned an inhibition of less than 20%.
Turning to `COc1ccccc1CNC(=O)Cn1cccc(NCc2ccccc2)c1=O`, the inhibition was 38%.
Same read-out and setting: to `CC(C)NC(=O)Cn1cccc(NCc2ccccc2)c1=O` belongs less than 20%.
Still for that read-out and setting: to `O=C(Nc1cccn(CC(=O)N2CCCCC2)c1=O)c1ccccc1` belongs less than 20%.
In the case of `O=C(Cn1cccc(NC(=O)c2ccccc2)c1=O)NCc1ccc(Cl)c(Cl)c1`, the inhibition is 45%.
Same read-out and setting: the value for `O=C(Cn1cccc(NC(=O)c2ccccc2)c1=O)N[C@H](CO)Cc1ccccc1` was less than 20%.
On the same count and under the same terms, the value for `CCCNc1cccn(CC(=O)NCc2ccccc2)c1=O` was 80%.
The same measure, in the same setting: to `O=C(Cn1cccc(NCc2ccccc2)c1=O)N[C@H](CO)Cc1ccccc1` belongs 94%.
Take `NCCNC(=O)Cn1cccc(NC(=O)c2ccccc2)c1=O`: the inhibition is less than 20%.
On the same count and under the same terms, the value for `CCCNC(=O)Cn1cccc(NC(C)=O)c1=O` was less than 20%; that for `CCCCNC(=O)Cn1cccc(NC(=O)c2ccccc2)c1=O` was less than 20%; that for `O=C(Cn1cccc(NCc2ccccc2)c1=O)NCc1ccc(Cl)c(Cl)c1` was 94%.
As for `CC(=O)Nc1cccn(CC(=O)NCc2ccc(Cl)c(Cl)c2)c1=O`, the inhibition turned out to be 45%.
The same measure, in the same setting: the value for `O=C(Cn1cccc(NCc2ccccc2)c1=O)NCc1ccccn1` was less than 20%; that for `O=C(Cn1cccc(NC(=O)c2ccccc2)c1=O)NCCO` was less than 20%; that for `O=C(Cn1cccc(NCc2ccccc2)c1=O)N1CCCC1` was less than 20%.
The same measure, in the same setting: the value for `CCOC(=O)Cn1cccc(NCc2ccccc2)c1=O` was less than 20%.
Same read-out and setting: to `CC(=O)Nc1cccn(CC(=O)N2CCCC2)c1=O` belongs less than 20%; to `CC(C)NC(=O)Cn1cccc(NC(=O)c2ccccc2)c1=O`, less than 20%; to `O=C(Cn1cccc(NC(=O)c2ccccc2)c1=O)NCCN1CCCCC1`, less than 20%.
For `CCOC(=O)Cn1cccc(NC(=O)c2ccccc2)c1=O`, the inhibition was less than 20%.
Compound `CCNC(=O)Cn1cccc(NC(=O)c2ccccc2)c1=O` registered an inhibition of less than 20%.
Still for that read-out and setting: to `CC(=O)Nc1cccn(CC(=O)NCCO)c1=O` belongs less than 20%; to `CCCNc1cccn(CC(=O)NCc2ccc(Cl)c(Cl)c2)c1=O`, 40%; to `O=C(Cn1cccc(NC(=O)c2ccccc2)c1=O)NN1CCOCC1`, less than 20%.
The same measure, in the same setting: to `O=C(Nc1cccn(CC(=O)N2CCOCC2)c1=O)c1ccccc1` belongs less than 20%; to `NS(=O)(=O)c1ccc(CCNC(=O)Cn2cccc(NC(=O)c3ccccc3)c2=O)cc1`, less than 20%.
